From PubChem
Only some compounds are listed: those with a hit (about 1.5% of all), similar ones and a draw of the others.
CXCR6 block: CXCR6 receptor inhibitors, primary screen, cell-based, beta-arrestin, luminescence, CHO-K1 PathHunter, 1536-well | 360,000 tested, 0.36% active | inhibition, % at 20 µM | C-X-C chemokine receptor type 6 (Homo sapiens), O00574; in the data active = inhibition above about 34%, passing the limit was not always enough;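 also: antagonist mode with CXCL16 agonist at 10 nM final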
Target sequence (O00574 whole entry, looked up): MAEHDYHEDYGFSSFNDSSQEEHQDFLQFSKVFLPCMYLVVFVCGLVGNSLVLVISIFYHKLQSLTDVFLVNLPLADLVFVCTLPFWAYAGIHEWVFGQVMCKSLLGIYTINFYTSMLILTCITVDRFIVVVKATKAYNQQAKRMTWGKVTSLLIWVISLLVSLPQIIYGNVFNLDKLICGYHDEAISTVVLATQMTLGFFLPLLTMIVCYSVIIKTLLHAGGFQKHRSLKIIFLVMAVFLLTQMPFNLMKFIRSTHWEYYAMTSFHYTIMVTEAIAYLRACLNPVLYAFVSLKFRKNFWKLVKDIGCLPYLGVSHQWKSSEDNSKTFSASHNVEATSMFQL
APJ antag: antagonists of human apelin receptor APJ, primary screen, CHO-K1 cells, beta-arrestin complementation, luminescence. P35414. inhibition, % at 20 µM. 330,000 tested, 0.32% active. AID 2521, 2010;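 active = inhibition above about 40% at 20 µM, limit read from the data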;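 also: cells challenged with 10 nM apelin-13 agonist together with compound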
CCR6 antagonist: CCR6 receptor antagonists, primary screen, cell-based, CHO-K1, luminescence, beta-arrestin, uHTS. C-C chemokine receptor type 6 (Homo sapiens), P51684. CHO-K1 CCR6 PathHunter beta-arrestin, CCL20-stimulated. inhibition, % at 20 µM. 340,000 tested, 0.49% active. AID 493098, 2011;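 active = compounds whose inhibition of the agonist-driven luminescence signal at 20 µM reaches about 50%, limit read from the data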;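 also: cells stimulated with CCL20 at 14 nM final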
Target sequence (P51684 whole entry, looked up): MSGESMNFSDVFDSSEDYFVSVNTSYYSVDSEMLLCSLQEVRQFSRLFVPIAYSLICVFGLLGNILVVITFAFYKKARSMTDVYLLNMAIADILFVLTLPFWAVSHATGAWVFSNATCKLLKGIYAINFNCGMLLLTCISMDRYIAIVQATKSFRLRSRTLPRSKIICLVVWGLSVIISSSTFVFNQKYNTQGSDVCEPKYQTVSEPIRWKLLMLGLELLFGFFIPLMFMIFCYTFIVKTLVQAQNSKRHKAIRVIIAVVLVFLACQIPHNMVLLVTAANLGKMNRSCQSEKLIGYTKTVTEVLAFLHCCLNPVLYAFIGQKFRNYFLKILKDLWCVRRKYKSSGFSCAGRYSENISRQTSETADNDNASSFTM
EBI2 antag: EBI2 receptor antagonists, beta-arrestin recruitment, primary screen, cell-based, luminescence, 7a,25-OHC stimulation, uHTS; G-protein coupled receptor 183 (Homo sapiens), P32249; 7a,25-OHC stimulated; inhibition, % at 5 µM; 360,000 tested, 0.81% active; in the data active = inhibition above about 38%;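 also: enzyme fragment complementation signal reports receptor beta-arrestin coupling in cells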
APJ ag: agonists of human apelin receptor APJ, primary screen, CHO-K1 cells, PathHunter beta-arrestin, luminescence; 0% DMSO wells, 100% apelin; 330,000 tested, 0.11% active; activation, % at 20 µM; AID 2520, 2010;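 active = activation more than six SD over the plate average, tested at 20 µM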
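Assay system – PathHunter CHO-K1 APJ (AGTRL-1) beta-arrestin reporter cells · Compound – one dose, 20 µM compound, 1% DMSO · Timing – compound 90 min 25 °C, reagent 1 h · Measured by – luminescence from split beta-galactosidase complementation, Galacton Star/Emerald II substrate · Measure – beta-arrestin recruitment to APJ as agonist activity, luminescent signal · Benchmarks – DMSO vs Apelin-13 10 nM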
EBI2 conf: EBI2 antagonist hit retest, beta-arrestin, confirmation, cell-based, single concentration, luminescence, 7a,25-OHC stimulation; inhibition, % at 5 µM; AID 651997, 2013; 2,400 tested, 29% active; 7a,25-OHC antagonism; shares compounds with EBI2 antag;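 active = inhibition of at least 50%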
EBI2 agonist: EBI2 agonist activity of antagonist hits, confirmation, counter-screen for EBI2 antagonist project, cell-based, single concentration, agonist mode, luminescence; 2,400 tested, under 10 active; activation, % at 5 µM; EBI2-expressing cells, 60 min; 0% vehicle, 100% 7α,25-dihydroxycholesterol control; shares compounds with EBI2 antag; AID 652000, 2013;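 active = activation of at least 50%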
bGal cs: E. coli beta-galactosidase enzyme inhibition, confirmation, counter-screen for EBI2 antagonist project, biochemical, luminescence, single concentration. inhibition, % at 5 µM. 2,400 tested, 1% active. AID 652176, 2013. shares compounds with EBI2 antag. purified beta-galactosidase, luminescent Galacton Star, 15 min;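 active = replicate-average signal at least 3 plate SD below neutral wells, shown as high inhibition, flagging enzyme-inhibiting false positives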;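 also: higher means stronger loss of beta-gal luminescence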
Numbers stand for hits; 0 = inactive; - = no result given; ! = not active in a repeat.

SMILES | CXCR6 block | APJ antag | CCR6 antagonist | EBI2 antag | APJ ag | EBI2 conf | EBI2 agonist | bGal cs
COc1ccc(OCC(=O)N(C)CC2COc3ccccc3O2)cc1 (stereo unspecified) | 0 | 0 | 0 | 45.5 | 0 | 0 | 0 | 0
CC1(Cc2cccc(C(F)(F)F)c2)C(=O)Nc2ccc(-c3ccc(F)c(Cl)c3)cc21 (stereo unspecified) | 0 | - | - | 0 | - | - | - | -
COCOCCn1cc(CN2CCS(=O)(=O)N(Cc3ccc(-c4ccc(F)cc4)cc3)C(CC(C)C)C2=O)nn1 (stereo unspecified) | 0 | - | - | 0 | - | - | - | -
COC(=O)c1ccc(OCC(=O)c2ccc(O)cc2O)cc1 | 0 | 0 | 0 | 0 | 0 | - | - | -
Cc1ccc(NC(=S)N2CCC(c3ccc(C)cc3)C2)cc1 (stereo unspecified) | 0 | 0 | 0 | 0 | 0 | - | - | -
COc1ccccc1CNC(=O)CSc1ccc(Br)cc1 | 0 | 0 | 0 | 45 | 0 | 0 | 0 | 0
Cc1ccc(S(=O)(=O)Nc2ccc3c4c(cccc24)CC3)c(C)c1 | 0 | 0 | 0 | 0 | 0 | - | - | -
Cc1cc(OCC(=O)N(C)Cc2ccccc2)ccc1Br | 0 | 0 | 0 | 91.4 | 0 | 86.7 | 0 | 0
COc1c(C)cc(C(O)c2ncc(-c3ccccc3F)[nH]2)cc1C (stereo unspecified) | 0 | - | - | 0 | - | - | - | -
COc1cccc(NC(=O)C(Sc2nnc(Nc3ccccc3C)s2)c2ccccc2)c1 (stereo unspecified) | 0 | 0 | 0 | 46.3 | 0 | 0 | 0 | 0
CCN(CC)C(=O)c1cccc(-c2csc(C(C)(NC(C)=O)c3ccccc3)n2)c1 (stereo unspecified) | 0 | - | - | 0 | - | - | - | -
COc1ccc(-c2sc3ccc(N4CCOCC4)cc3c2C#CCO)cc1 | 0 | 0 | 0 | 0 | 0 | - | - | -
O=C(/C=C/c1ccc2ccccc2n1)N1CCN(S(=O)(=O)c2ccccc2F)CC1 | 0 | 0 | 0 | 54.6 | 0 | 0 | 0 | 0
O=C(NCc1ccccc1)c1ccc(C(=O)NCc2ccccc2)cc1 | 0 | - | 0 | 47.5 | - | 0 | 0 | 0
O=[N+]([O-])/C=C/c1cn(Cc2ccccc2)c2ccccc12 | 0 | 0 | 0 | 0 | 0 | - | - | -
Cc1cccc(NC(=O)C2CCN(C(=O)c3ccc(Cl)cc3)CC2)n1 | 0 | 0 | 0 | 46.2 | 0 | 0 | 0 | 0
Cc1ccc(OCC(=O)c2ccc3c(c2)CCCC3)cc1C | 0 | 0 | 0 | 0 | 0 | - | - | -
Cc1cc(C(=O)COC(=O)C2CCN(C(=O)c3ccc(Cl)cc3)CC2)c(C)n1CC1CCCO1 (stereo unspecified) | 0 | 0 | 0 | 72.7 | 0 | 50.6 | 0 | 0
Oc1[nH]c2ccccc2c1N=NC(=S)NCC1CCCO1 (stereo unspecified) | 0 | 0 | 0 | 0 | 0 | - | - | -
C[C@H](NC(=O)c1ccccc1)C(=O)OCC(=O)Nc1ccc(Cl)cn1 | 0 | - | - | 0 | - | - | - | -
CN(C)S(=O)(=O)c1ccc(SCC(=O)Nc2cccc(S(=O)(=O)N3CCCC3)c2)nc1 | 0 | - | 0 | 0 | - | - | - | -
CCOC(=O)c1nsnc1NCCSC(=N)N | 0 | 0 | 0 | 0 | 0 | - | - | -
CCN1C(=O)/C(=C2/C=Cc3ccccc3N2CC)SC1=S | 0 | 0 | 0 | 0 | 0 | - | - | -
Cc1ccc(S(=O)(=O)N2CCN(C(=O)NCc3ccc(F)cc3)CC2)c(C)c1 | 0 | 0 | 0 | 67.7 | 0 | 0 | 0 | 0
O=C1N=C(N2CCCCC2)S/C1=C\c1ccc(Br)cc1 | 0 | 0 | 0 | 86.7 | 0 | 58.0 | 0 | 0
SMILES | CXCR6 block | APJ antag | CCR6 antagonist | EBI2 antag | APJ ag | EBI2 conf | EBI2 agonist | bGal cs
C=C(C)[C@@H]1CC[C@]2(C(=O)O)CC[C@]3(C)[C@H](CC[C@@H]4[C@@]5(C)CC[C@H](O)C(C)(C)[C@@H]5CC[C@]43C)[C@@H]12 | 0 | 0 | 0 | 0 | 0 | - | - | -
O=C(NCCc1c[nH]c2ccccc12)c1ccc(Cl)cc1 | 0 | 0 | 0 | 59.6 | 0 | 0 | 0 | 0
COc1ccc(-n2c(Cc3cccn3C)nnc2SCC(=O)Nc2cccc(Cl)c2)cc1 | 0 | 0 | 0 | 47.1 | 0 | 0 | 0 | 0
COc1ccc(OCC(O)CN2CCC(CN3C(=O)c4cccc5cccc(c45)C3=O)CC2)cc1 (stereo unspecified) | 0 | 0 | 0 | 43.7 | 0 | 0 | 0 | 0
COc1ccc(OC)c(S(=O)(=O)N2CCC(C(=O)NCCc3ccccc3)CC2)c1 | 0 | 0 | 0 | 0 | 0 | - | - | -
COc1ccc(C(=O)C2CCN(C(=S)NCC3CCCO3)CC2)cc1 (stereo unspecified) | 0 | 0 | 0 | 61.4 | 0 | 0 | 0 | 0
CCOc1ccc(N2CSC(=S)N(c3ccc(OCC)cc3)C2)cc1 | 0 | 0 | 0 | 61.9 | 0 | 0 | 0 | 0
COc1cccc(S(=O)(=O)N(C)C[C@@H]2OCc3cn(nn3)CCCC(=O)N([C@@H](C)CO)C[C@H]2C)c1 | 0 | - | - | 0 | - | - | - | -
O=C1C=C(Nc2ccc(Cl)cc2)CC(c2ccc(Cl)cc2)C1 (stereo unspecified) | 0 | 0 | 0 | 80.9 | 0 | 82.4 | 0 | 0
COc1ccc(C=Cc2ccc3ccccc3n2)c(OC)c1 | 0 | - | - | 0 | - | - | - | -
CC(Sc1nnc(N)s1)C(=O)c1c(N)n(C)c(=O)n(C)c1=O (stereo unspecified) | 0 | 0 | 0 | 0 | 0 | - | - | -
OCC1CSC(=S)N1Cc1ccccc1 (stereo unspecified) | 0 | - | - | 0 | - | - | - | -
Cc1cccc(C(=O)NC(=S)Nc2ccc(S(=O)(=O)N3CCCCC3)cc2)c1 | 0 | 0 | 0 | 61.6 | 0 | 0 | 0 | 0
CC(C)C[C@@H](CN1CCCC1CN1C(=S)NC[C@@H]1Cc1ccccc1)N1C[C@H](Cc2ccc(O)cc2)N(CCc2ccccc2)C1=S (stereo partly specified) | 0 | - | - | 0 | - | - | - | -
Cc1ccc(OCC(=O)NNC(=O)CSc2nnc(-c3ccc(C)cc3)n2C)cc1 | 0 | 0 | 0 | 75 | 0 | 0 | 0 | 0
Cn1cc(C(=O)c2ccc(Cl)cc2)cc1-c1nc2ccccc2n1C | 0 | 0 | 0 | 63.6 | 0 | 0 | 0 | 0
COc1cccc(N(CC(=O)NCCSc2ccc(Cl)cc2)S(C)(=O)=O)c1 | 0 | 0 | 0 | 87.1 | 0 | 68.8 | 0 | 0
N#C/C(=C\c1ccccc1)C(=O)Nc1cc(S(=O)(=O)N2CCOCC2)ccc1N1CCCC1 | 0 | 0 | 0 | 75 | 0 | 66 | 0 | 0
Cc1ccc(CNC(=O)C2CCC(CNS(=O)(=O)c3cccs3)CC2)cc1 (stereo unspecified) | 0 | 0 | 0 | 66 | 0 | 0 | 0 | 0
Cc1ccc(/C=C/C(=O)c2ccc(N3CCOCC3)cc2)s1 | 0 | 0 | 0 | 65 | 0 | 0 | 0 | 0
